Test results reported in ChEMBL document CHEMBL3808283, “Biological Characterization and in Vivo Assessment of the Activity of a New Synthetic Macrocyclic Antifungal Compound” (J Med Chem, 2016).
≈ marks a conversion by molar mass, not a printed value. Calls of active or inactive are those of the source. The rule behind the calls is not given here.

Tests used:
[1] = system: Candida albicans; experiment: Antifungal activity against azole-susceptible Candida albicans isolate DSY294 in immunocompetent Balb/c mouse candidiasis model assessed as reduction in CFU count in spleen at 40 mg/kg/day, ip regime measured on day 7 post infection; format: functional, organism-based
Procedure, shortened: (§1)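 Immunocompetent BALB/c mice, 10 per strain group, injected in the lateral tail vein with 7 × 10^4 CFU of C. albicans in 200 µL sterile saline. Compound given ip daily, 100 µL of 0.1 mg/mL in DMSO/PEG 400 2:1; fluconazole control ip at 8 mg/kg/day. On day 7, spleen and kidneys were excised, weighed and homogenized in saline, then plated on YPD agar for 2 days at 30 °C. Read-out CFU/g; Wilcoxon rank-sum test, P<0.05.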

[2] = system: Candida albicans; experiment: Antifungal activity against Candida albicans 15T measured at 48 hrs by broth dilution assay; format: functional
Procedure, shortened: (§2)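 EUCAST broth microdilution, including the update for non-fermenting yeasts (Cryptococcus, Geotrichum), on clinical and reference yeast isolates. Incubated at 37 °C and read at 24, 48 and 72 h. MIC taken as the lowest concentration with no visible growth. For Cryptococcus and Geotrichum, MICs were read only once growth was visible in the control row.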

[3] = system: Candida parapsilosis; experiment: Antifungal activity against Candida parapsilosis ATCC 34136 measured at 48 hrs by broth dilution assay; format: functional; conditions: Lodderomyces parapsilosis, ATCC 34136, 48 h; procedure, shortened: as §2
[4] = system: Candida albicans; experiment: Upregulation of RTA2 gene expression in Candida albicans SC5314 at 3 uM after 45 mins by microarray method relative to control; format: functional
Procedure, shortened: (§3)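 Log-phase C. albicans SC5314 in liquid YEPD exposed to 3 µM final for 15 or 45 min; untreated controls taken at the same time points. Three biological replicates. RNA extracted by glass-bead/phenol-chloroform method and integrity checked. One-color Cy3-labeled cRNA (600 ng) hybridized 17 h at 65 °C to 8 × 15K arrays. Expression expressed as fold change versus control.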

[5] = system: Candida albicans; experiment: Upregulation of TAC1 gene expression in Candida albicans SC5314 at 3 uM after 15 mins by microarray method relative to control; format: functional; procedure, shortened: as §3
[6] = system: Candida albicans; experiment: Upregulation of IFU5 gene expression in Candida albicans SC5314 at 3 uM after 15 mins by microarray method relative to control; format: functional; procedure, shortened: as §3
[7] = system: Candida albicans; experiment: Antifungal activity against Candida albicans 53T measured at 72 hrs by broth dilution assay; format: functional; procedure, shortened: as §2
[8] = system: Candida albicans; experiment: Upregulation of orf19.3378 gene expression in Candida albicans SC5314 at 3 uM after 15 mins by microarray method relative to control; format: functional
Procedure, shortened: (§4)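 Log-phase cultures in liquid YEPD were exposed to 3 µM compound (final) for 15 or 45 min, with untreated controls sampled at the same times, in three biological replicates. Total RNA was extracted by glass-bead/phenol-chloroform disruption and integrity-checked. One-color Cy3-labelled cRNA (600 ng) was hybridized for 17 h at 65 °C to 8 × 15K arrays, and fold change was taken versus control.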

[9] = system: Candida albicans; experiment: Upregulation of CDR2 gene expression in Candida albicans SC5314 at 3 uM after 45 mins by microarray method relative to control; format: functional; procedure, shortened: as §3
[10] = system: Candida albicans; experiment: Upregulation of CDR1 gene expression in Candida albicans SC5314 at 3 uM after 15 mins by microarray method relative to control; format: functional; procedure, shortened: as §3
[11] = system: Candida albicans; experiment: Upregulation of orf19.4531 gene expression in Candida albicans SC5314 at 3 uM after 45 mins by microarray method relative to control; format: functional; procedure, shortened: as §4
[12] = system: Candida parapsilosis; experiment: Ratio of MIC at 24 hrs to MIC at 48 hrs for Candida parapsilosis 81E; format: functional
Procedure, shortened: (§5)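 MICs by EUCAST broth microdilution, with the update for non-fermenting yeasts, incubated at 37 °C. Read at 24, 48 and 72 h as the lowest concentration preventing visible growth.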

[13] = system: Candida albicans; experiment: Upregulation of orf19.3089 gene expression in Candida albicans SC5314 at 3 uM after 45 mins by microarray method relative to control; format: functional; procedure, shortened: as §4
[14] = system: Cryptococcus neoformans; experiment: Fungicidal activity against Cryptococcus neoformans at 40 uM measured at 72 hrs by time kill assay; format: functional, organism-based
[15] = system: Candida albicans; experiment: Antifungal activity against fluconazole-susceptible Candida albicans ATCC 90028 in immunocompetent Balb/c mouse candidiasis model assessed as reduction in CFU count in spleen at 20 to 40 mg/kg/day, ip regime measured on day 7 post infection; format: functional, organism-based; procedure, shortened: as §1
[16] = system: Cryptococcus neoformans; experiment: Antifungal activity against Cryptococcus neoformans up to 96 hrs by broth dilution assay; format: functional, organism-based
[17] = system: Candida parapsilosis; experiment: Antifungal activity against Candida parapsilosis 64E measured at 24 hrs by broth dilution assay; format: functional; conditions: Lodderomyces parapsilosis; procedure, shortened: as §2
[18] = system: Candida albicans; experiment: Upregulation of orf19.6873.1 gene expression in Candida albicans SC5314 at 3 uM after 15 mins by microarray method relative to control; format: functional; procedure, shortened: as §4
[19] = system: Candida albicans; experiment: Antifungal activity against fluconazole-susceptible Candida albicans ATCC 90028 in immunocompetent Balb/c mouse candidiasis model assessed as reduction in CFU count in kidney at 20 to 40 mg/kg/day, ip regime measured on day 7 post infection; format: functional, organism-based; procedure, shortened: as §1
[20] = system: Candida albicans; experiment: Upregulation of FCR1 gene expression in Candida albicans SC5314 at 3 uM after 15 mins by microarray method relative to control; format: functional; procedure, shortened: as §3
[21] = system: Candida albicans; experiment: Upregulation of CDR1 gene expression in Candida albicans SC5314 at 3 uM after 45 mins by microarray method relative to control; format: functional; procedure, shortened: as §3
[22] = system: Candida tropicalis; experiment: Antifungal activity against Candida tropicalis 86E measured at 24 hrs by broth dilution assay; format: functional; procedure, shortened: as §2
[23] = system: Candida albicans; experiment: Upregulation of CRZ2 gene expression in Candida albicans SC5314 at 3 uM after 15 mins by microarray method relative to control; format: functional; procedure, shortened: as §3
[24] = system: Candida albicans; experiment: Upregulation of orf19.2726 gene expression in Candida albicans SC5314 at 3 uM after 15 mins by microarray method relative to control; format: functional; procedure, shortened: as §4
[25] = system: Candida albicans; experiment: Antifungal activity against Candida albicans 4T measured at 48 hrs by broth dilution assay; format: functional; procedure, shortened: as §2
[26] = system: Cryptococcus neoformans; experiment: Antifungal activity against Cryptococcus neoformans measured at 24 hrs by broth dilution assay; format: functional, organism-based; procedure, shortened: as §2
[27] = system: Candida parapsilosis; experiment: Ratio of MIC at 24 hrs to MIC at 48 hrs for Candida parapsilosis ATCC 34136; format: functional; procedure, shortened: as §5
[28] = system: Candida albicans; experiment: Upregulation of CDR2 gene expression in Candida albicans SC5314 at 3 uM after 15 mins by microarray method relative to control; format: functional; procedure, shortened: as §3
[29] = system: Candida albicans; experiment: Antifungal activity against Candida albicans 15T measured at 72 hrs by broth dilution assay; format: functional; procedure, shortened: as §2
[30] = system: Candida albicans; experiment: Upregulation of IFU5 gene expression in Candida albicans SC5314 at 3 uM after 45 mins by microarray method relative to control; format: functional; procedure, shortened: as §3
[31] = system: Pichia kudriavzevii; experiment: Antifungal activity against Candida krusei 193T measured at 24 hrs by broth dilution assay; format: functional; procedure, shortened: as §2
[32] = system: Candida tropicalis; experiment: Antifungal activity against Candida tropicalis 86E measured at 48 hrs by broth dilution assay; format: functional; procedure, shortened: as §2
[33] = system: Candida albicans; experiment: Upregulation of orf19.2726 gene expression in Candida albicans SC5314 at 3 uM after 45 mins by microarray method relative to control; format: functional; procedure, shortened: as §4

Question: Which Activity [1] does the source give for `C/C=C/CNC(=N)NCCCCCCCCN1CCCCCCCCNC(=N)NC1=O` here?
Answer: Active

Question: What about the MIC [2] of the same compound?
Answer: 5 µM (≈ 2.18 µg/mL)

Question: What about the MIC [3] of the same compound?
Answer: 80 µM (≈ 34.9 µg/mL)

Question: What about the “fold change (FC)” value [4] of the same compound?
Answer: 2.93

Question: And the “fold change (FC)” value [5]?
Answer: 2.79

Question: And the “fold change (FC)” value [6]?
Answer: 1.63

Question: And the MIC [7]?
Answer: 5 µM (≈ 2.18 µg/mL)

Question: What about the “fold change (FC)” value [8] of the same compound?
Answer: 5.32

Question: And the “fold change (FC)” value [9]?
Answer: 134.38

Question: And the “fold change (FC)” value [10]?
Answer: 3.07

Question: And the “fold change (FC)” value [11]?
Answer: 21.54

Question: What about the Ratio [12] of the same compound?
Answer: 2

Question: And the “fold change (FC)” value [13]?
Answer: 2.63

Question: And the Activity [14]?
Answer: Active

Question: What about the Activity [15] of the same compound?
Answer: Active

Question: What about the Activity [16] of the same compound?
Answer: Active

Question: And the MIC [17]?
Answer: 20 µM (≈ 8.71 µg/mL)

Question: And the “fold change (FC)” value [18]?
Answer: 2.16

Question: And the Activity [19]?
Answer: Active

Question: And the “fold change (FC)” value [20]?
Answer: 2.86

Question: And the “fold change (FC)” value [21]?
Answer: 3.75

Question: What about the MIC [22] of the same compound?
Answer: 2.5 µM (≈ 1.09 µg/mL)

Question: And the “fold change (FC)” value [23]?
Answer: 2.28

Question: What about the “fold change (FC)” value [24] of the same compound?
Answer: 5.86

Question: And the MIC [25]?
Answer: 5 µM (≈ 2.18 µg/mL)

Question: What about the Activity [26] of the same compound?
Answer: Active

Question: What about the Ratio [27] of the same compound?
Answer: 8

Question: What about the “fold change (FC)” value [28] of the same compound?
Answer: 71.84

Question: What about the MIC [29] of the same compound?
Answer: 5 µM (≈ 2.18 µg/mL)

Question: And the “fold change (FC)” value [30]?
Answer: 2.58

Question: What about the MIC [31] of the same compound?
Answer: 10 µM (≈ 4.36 µg/mL)

Question: What about the MIC [32] of the same compound?
Answer: 5 µM (≈ 2.18 µg/mL)

Question: What about the “fold change (FC)” value [33] of the same compound?
Answer: 6.56
